The subject of one data set is MDA-MB-231. Put plainly: Cytotoxicity against human MDA-MB-231 cells assessed as reduction in cell growth at 1 uM incubated for 48 hrs by BrdU cell proliferation assay. It is filed as functional, cell-based. The procedure, abridged:
(§1)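 48 h exposure to 1 μM, with DMSO vehicle (≤0.01%) and doxorubicin (1 μM) controls, then BrdU added for 2 h at 37 °C before fixation, DNA denaturation and colorimetric immunoassay of BrdU incorporation. Plating was 8 × 10^3 cells/well for MCF-10A and 5 × 10^3 cells/well for MDA-MB-231. Technical replicates were n = 6 for MDA-MB-231 and n = 5 for MCF-7 and MCF-10A; one-way ANOVA with Tukey's test.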

A further data set concerns MCF7. Put plainly: Cytotoxicity against human MCF7 cells assessed as reduction in cell growth at 1 uM incubated for 48 hrs by BrdU cell proliferation assay. The format is functional, cell-based. The procedure, abridged: as §1
For a further data set, the system named is MCF-10A. The data set can be described thus: Cytotoxicity against human MCF-10A cells assessed as reduction in cell growth at 1 uM incubated for 48 hrs by BrdU cell proliferation assay. It is filed as toxicity, cell-based. Summed up:
as §1

The species entered for data set [1] is Homo sapiens. The data set can be described thus: Selectivity index, ratio of IC50 for inhibition of CYP1A2 in human liver microsomes to IC50 for inhibition of CYP19A1 in human JEG-3 cells. It is filed as cell-based. The procedure, abridged: (§2)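 The CYP isoform IC50 was measured in human liver microsomes with an isoform-specific probe substrate. […] Tritiated water was charcoal-cleared and counted, then normalised to BCA protein, in triplicate. The index is the ratio of the isoform IC50 to the CYP19A1 IC50.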

The species named for data set [2] is Homo sapiens. Put plainly: Selectivity index, ratio of IC50 for inhibition of CYP2D6 in human liver microsomes to IC50 for inhibition of CYP19A1 in human JEG-3 cells. It is filed as cell-based. Summed up:
as §2

Each structure is given as a SMILES string. Active and inactive are the calls of the source. No cut-off for these calls is given here.

With `CCC#CCOc1ccc2cc(C(O)(c3ccc(Cl)cc3)c3cccnc3)oc2c1` (centres undefined), the result in the data set with MDA-MB-231 and with MCF7 was inactive. For the same compound, in the data set with MCF-10A, the Activity result is recorded as “Not Active”.

Consider `COc1ccc2cc(C(O)(c3ccc(Cl)cc3)c3cccnc3)oc2c1` (centres undefined), for which the result with MDA-MB-231 and in the data set on MCF7 was inactive. In the data set on MCF-10A, the Activity entry is listed as “Non-Toxic”.

With `COc1ccc2cc(C(O)(c3ccc(F)cc3)c3cccnc3)oc2c1` (centres undefined), the result with MDA-MB-231 and in the data set on MCF7 was inactive. In addition, the Activity entry in the data set with MCF-10A is “Non-Toxic”.

Consider `CCC#CCOc1ccc2cc(C(O)(c3ccc(Br)cc3)c3cccnc3)oc2c1` (centres undefined), for which the outcome in the data set on MDA-MB-231 and with MCF7 was inactive. In addition, in the data set with MCF-10A, the Activity entry was “Not Active”.

With `COc1ccc2cc(C(O)(c3ccc(Br)cc3)c3cccnc3)oc2c1` (centres undefined), the outcome in the data set with MDA-MB-231 and in the data set with MCF7 was inactive. For the same compound, the Activity result in the data set on MCF-10A is listed as “Non-Toxic”.

Turning to `CC#CCOc1ccc2cc(C(O)(c3ccc(Br)cc3)c3cccnc3)oc2c1` (centres undefined), the outcome in the data set with MDA-MB-231 and in the data set with MCF7 was inactive. The Activity result in the data set on MCF-10A is reported as “Non-Toxic”. For the same compound, the Ratio IC50 in the data set listed under Homo sapiens [1] and in the data set listed under Homo sapiens [2] was 30100 each time.

For `COc1ccc2cc(C(O)(c3cccnc3)c3ccc(Cl)cc3Cl)oc2c1` (centres undefined), the result in the data set with MDA-MB-231 and in the data set on MCF7 was inactive. For the same compound, in the data set with MCF-10A, the Activity result is reported as “Non-Toxic”.

As for `COc1cccc2c1C(=O)c1c(O)c3c(c(O)c1C2=O)C[C@@](O)(C(=O)CO)C[C@@H]3O[C@H]1C[C@H](N)[C@H](O)[C@H](C)O1` [DOXORUBICIN], the result in the data set on MDA-MB-231 and with MCF7 was inactive. The Activity entry in the data set with MCF-10A is “Not Active”.

As for `CC#CCOc1ccc2cc(C(O)(c3ccc(Cl)cc3)c3cccnc3)oc2c1` (centres undefined), the outcome in the data set with MDA-MB-231 and with MCF7 was inactive. Moreover, the Activity entry in the data set with MCF-10A is listed as “Non-Toxic”.

The record behind these values is ChEMBL document CHEMBL5230170, “Pyridine based dual binding site aromatase (CYP19A1) inhibitors” (RSC Med Chem, 2023).
